The list is not random: actives were taken first. Their share in the collection is about 4.6%.
TAAR1 antagonist – antagonists of human TAAR1 | Q96RJ0 | CHO RD-HGA16 TAAR1, Fluo-8 calcium fluorescence, antagonist | inhibition, % at 3 µM | 360,000 tested, 1.5% active;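 active = inhibition above a per-plate cutoff, the mean inhibition of test compounds on that plate plus 3 SD, cut at about 49% in these data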;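 also: 0% = DMSO plus EC80 beta-PEA response and 100% = DMSO alone without agonist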
Target sequence (Q96RJ0 whole entry, looked up): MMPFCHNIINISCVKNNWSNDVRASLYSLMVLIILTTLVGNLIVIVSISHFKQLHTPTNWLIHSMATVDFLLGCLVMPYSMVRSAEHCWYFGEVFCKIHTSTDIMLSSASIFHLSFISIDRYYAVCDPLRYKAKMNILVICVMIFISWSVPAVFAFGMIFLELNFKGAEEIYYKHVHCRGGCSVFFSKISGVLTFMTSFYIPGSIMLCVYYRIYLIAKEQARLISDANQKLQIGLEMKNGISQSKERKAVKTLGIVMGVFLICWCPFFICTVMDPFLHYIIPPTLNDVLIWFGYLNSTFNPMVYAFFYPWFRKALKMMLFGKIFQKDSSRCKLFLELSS
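Test system – hTAAR1-expressing CHO RD-HGA16 cells, Gα16-coupled · Reagent – β-PEA at EC80 concentration, post-compound challenge · Compound dosing – 3 µM, single point · Timing – 140 s kinetic read after compound, 140 s after agonist · Detection – Fluo-8 intracellular calcium dye fluorescence, real-time kinetic reads · Control set – DMSO and EC80 PEA controls · Repeats – n of 1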
OX1R antag-1 – blocks the human orexin 1 receptor | 330,000 tested, 1.8% active | inhibition, % at 6.6 µM | OX1R-expressing cells, FRET antagonist read-out | O43613; in the data active = inhibition mostly above about 38%, no sharp cut-off; inactive = mostly below about 40%;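 also: 0% = agonist challenge alone and 100% = reference antagonist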
GPR7 antagonist – blocks human GPR7 receptor signaling | AID 1861 | GPR7-expressing cells, fluorescence antagonist assay | inhibition, % at 4.4 µM | 290,000 tested, 1.1% active; in the data active = inhibition above about 16%, passing the limit was not always enough;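 also: cells stimulated with the agonist NPW; 0% = agonist with vehicle and 100% = vehicle without agonist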
Target sequence (P48145 whole entry, looked up): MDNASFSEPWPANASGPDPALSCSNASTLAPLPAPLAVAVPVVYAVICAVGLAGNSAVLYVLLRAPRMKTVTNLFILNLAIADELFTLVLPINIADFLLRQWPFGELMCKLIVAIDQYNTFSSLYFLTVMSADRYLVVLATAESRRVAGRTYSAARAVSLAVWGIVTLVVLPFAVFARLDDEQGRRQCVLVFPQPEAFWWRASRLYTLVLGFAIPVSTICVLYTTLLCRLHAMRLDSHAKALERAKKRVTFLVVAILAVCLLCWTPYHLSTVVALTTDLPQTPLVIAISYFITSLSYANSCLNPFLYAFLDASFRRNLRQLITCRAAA
TAAR1 ag – agonists of human TAAR1; CHO RD-HGA16 TAAR1, Fluo-8 calcium fluorescence; vehicle wells 0%, saturating PEA agonist 100%; 360,000 tested, 0.99% active; activation, % at 3 µM; Q96RJ0; AID 624467;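 active = activation above the mean activation of all test compounds in the run plus 3 SD, cut at about 38% in these data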
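Test system: RD-HGA16 (CHO) cells co-expressing Gα16 and hTAAR1 | Doses: Single dose, 3 µM | Schedule: 17-24 h seeding, 75 min 37 °C dye, 30 min RT | Evaluation: % activation from peak over basal fluorescence ratio, DMSO-to-PEA scaled | Technique: Kinetic Fluo-8 calcium fluorescence | Benchmarks: Low control DMSO, high control PEA (EC100)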
OX1R antag-2 – blocks the human orexin 1 receptor | O43613 | CHO/OX1R cells, Fluo-8 calcium fluorescence, orexin A | inhibition, % at 5 µM | 330,000 tested, 0.43% active | AID 434989;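 active = inhibition above its plate's threshold, mean inhibition of all tested compounds on the plate plus 3 SD, cut at about 37% in these data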;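 also: 0% = orexin A challenge wells and 100% = SB-334867-A antagonist wells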
CHO parental Ca – counter-screen: ATP calcium response change in parental CHO cells; parental CHO-K1, ATP-induced calcium, Fluo-8 fluorescence; inhibition, % at 5.6 µM; 330,000 tested, 0.63% active; AID 463079;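 active = inhibition above that plate's mean sample inhibition plus 3 SD, cut at about 26% in these data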;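 also: 0% = ATP-challenged DMSO wells and 100% = DMSO wells without ATP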
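Assay system: untransfected parental CHO cell line. Also added: ATP agonist challenge. Dosing: one dose, 5.6 µM nominal. Measured by: Fluo-8 fluorescence. Read-out: % inhibition. Benchmarks: ATP wells versus no-ATP DMSO wells. Repeats: no replicates.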
TAAR1 ag conf – human TAAR1 agonism, confirmed; shares compounds with TAAR1 ag; CHO RD-HGA16 TAAR1, Fluo-8 calcium fluorescence; scaled: DMSO 0%, maximal phenethylamine 100%; activation, % at 3 µM; 2,400 tested, 82% active; AID 651783;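 active = activation above a cutoff set at the run's mean compound activation plus 3 SD, cut at about 39% in these data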
Ga16 nonsel ag – nonselective agonism, TAAR1 counter-screen | shares compounds with TAAR1 ag | CHO-Ga16 parental, Fluo-8 calcium fluorescence; normalized to maximal ATP response, DMSO zero | activation, % at 3 µM | 2,400 tested, 50% active;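 active = activation above the run cutoff, the mean activation over all tested wells plus 3 SD, cut at about 12% in these data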;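 also: 0% = DMSO wells and 100% = maximal ATP response on the peak over basal ratio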
TAAR1 desensitize – human TAAR1 agonist that also desensitizes the receptor; shares compounds with TAAR1 ag; 2,400 tested, 46% active; CHO RD-HGA16 hTAAR1, Fluo-8 calcium, beta-PEA response inhibition; AID 651951; inhibition, % at 3 µM;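 active = inhibition above the run cutoff, the mean inhibition of all test compounds plus 3 SD, cut at about 49% in these data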;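 also: beta-PEA stimulus applied at its EC80; loss of beta-PEA calcium signal after compound pretreatment read as receptor desensitization; 0% = DMSO with beta-PEA at EC80 and 100% = DMSO alone without agonist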
Ga16 antag count – counter-screen for TAAR1 agonists: nonselective Ga16 antagonists | inhibition, % at 3 µM | CHO-Ga16 ATP-induced calcium, Fluo-8 fluorescence | shares compounds with TAAR1 ag | AID 651952 | 2,400 tested, 39% active;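 active = inhibition above the plate's mean compound inhibition plus 3 SD, computed per plate, cut at about 22% in these data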;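 also: 0% = EC80 ATP with DMSO and 100% = DMSO wells without ATP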
The depositor's hits bear a star; / = no result shown.

SMILES	TAAR1 antagonist	OX1R antag-1	GPR7 antagonist	TAAR1 ag	OX1R antag-2	CHO parental Ca	TAAR1 ag conf	Ga16 nonsel ag	TAAR1 desensitize	Ga16 antag count
CCN1C(=O)[C@H]2[C@@H](c3ccc(-c4ccccc4)c(OC)c3)N[C@@](CC(C)C)(C(=O)OC)[C@H]2C1=O	0	16	/	1	-7	-14	/	/	/	/
N#Cc1cccc(NC(=O)CSc2ccc3c4c(cccc24)C(=O)c2ccccc2-3)c1	87*	62	-6	86*	75*	59*	47*	57*	73*	77*
CCOC(=O)[C@]12CCCC=C1N(Cc1ccc3c(c1)OCO3)C(=O)[C@H](CC(=O)NCCc1ccccc1OC)C2	28	/	/	74*	/	/	75*	-2	69*	10
O=C(NCCc1nc(-c2ccccc2)no1)c1ccco1	11	22	/	13	1	0	/	/	/	/
c1ccc(-c2nnc(-c3ccccc3)c(-c3c[nH]c4ccccc34)n2)cc1	0	32	19	6	-10	1	/	/	/	/
CCCCOc1ccc(N2C(=O)CC(N(CCc3ccccc3)C(=O)/C=C/C(=O)O)C2=O)cc1 (centres undefined)	1	8	-8	67*	-21	-11	78*	2	31	0
N/C(Cc1cccc2ccccc12)=N\OC(=O)c1ccc(Br)o1	38	/	-3	91*	/	/	89*	1	80*	3
O=C(NCc1ccccc1)N1CCN(c2ccc(Cl)c(Cl)c2)CC1	101*	47	14	95*	38	42*	18	10	43	36*
COc1ccccc1NC(=O)Nc1nc(CC(=O)Nc2ccc(F)c(F)c2)cs1	42	34	/	13	-13	13	/	/	/	/
CC1=NN(c2ccccc2)C(=O)/C1=C\C=C1/N(C)c2ccccc2C1(C)C	50*	24	15	84*	42*	28*	67*	45*	57*	49*
CCC(=O)n1nc(-c2ccc(Cl)cc2)nc1SC	-28	18	4	44*	0	-3	44*	1	5	-11
CCOc1ccc(NS(=O)(=O)c2ccc(C(=O)NCC(c3cccs3)N3CCOCC3)cc2)cc1 (centres undefined)	83*	-6	/	126*	1	1	106*	68*	78*	51*
CC(C)C(NS(=O)(=O)c1c(Cl)cccc1Cl)C(=O)OCC(=O)c1c[nH]c2ccccc12 (centres undefined)	20	24	0	7	-7	-12	/	/	/	/
C[C@@H](CN1C(=O)C(=O)NC[C@@H]1Cc1ccc(O)cc1)NC(=O)Cc1ccccc1	-10	31	-6	11	-4	0	/	/	/	/
COc1cccc(-c2c(-c3ccccc3OC)ncn2Cc2cccc(-c3ccccc3)c2)c1	20	/	/	2	/	/	/	/	/	/
O=C(NCCc1ccccc1)c1cnc2n(c1=O)CCS2	/	15	-6	/	-5	-7	/	5	/	2
Nc1ncnc(Sc2ccc(Cl)cc2)c1[N+](=O)[O-]	-12	29	10	9	0	6	/	/	/	/
O=C(CCc1ccccc1)NNC(=S)NC(=O)c1ccccc1	17	-3	-3	88*	-2	-2	75*	56*	34	25*
O=C(NC(=S)NNC(=O)c1ccccc1O)c1ccccc1	29	7	-3	66*	-10	12	76*	66*	24	21
COc1ccc(NC(=O)C2CC(=O)OC2c2ccccc2)cc1 (centres undefined)	-7	1	-5	51*	-10	-3	2	1	3	12
COc1ccccc1CCNC(=O)CC1C(=O)NCCN1CCCc1ccccc1 (centres undefined)	17	25	3	74*	-33	-24	71*	2	43	11
COc1ccc(NC(=O)c2cccc3c(-c4cnn(C)c4)coc23)cc1	4	/	/	7	/	/	/	/	/	/
COc1ccc(NC(=O)c2cc(C3CCCCN3S(=O)(=O)c3cccs3)on2)c(C)c1 (centres undefined)	-18	/	/	-1	/	/	/	/	/	/
CCCCC(=O)NC(=S)NNC(=O)c1ccc(OC)cc1	38	8	-4	85*	7	14	99*	82*	51*	44*
OC(COC(c1ccc(Cl)cc1)c1ccc(Cl)cc1)CN1CCc2ccccc2C1 (centres undefined)	25	-6	-11	82*	-41	-20	81*	3	49*	13
SMILES	TAAR1 antagonist	OX1R antag-1	GPR7 antagonist	TAAR1 ag	OX1R antag-2	CHO parental Ca	TAAR1 ag conf	Ga16 nonsel ag	TAAR1 desensitize	Ga16 antag count
O=C(NCc1ccccc1)c1cc(C2COCCN2C(=O)c2ccc(Cl)cc2)on1 (centres undefined)	-19	/	/	3	/	/	/	/	/	/
COc1ccc(C2CC(=O)C(c3ccc(Cl)cc3)=CN2Cc2ccccc2)cc1 (centres undefined)	-1	/	/	3	/	/	/	/	/	/
Cc1cccn2c(CNCC3OCCc4ccccc43)c(C(=O)N3CCCCC3)nc12 (centres undefined)	45	7	-21	69*	-37	-22	74*	6	61*	19
O=C(N/N=C/c1ccccn1)c1ccc(Cl)cc1	-21	22	-17	6	-4	0	/	/	/	/
COc1ccc(C2CC(=O)C(c3ccc(C(C)=O)cc3)=CN2Cc2ccccc2)cc1 (centres undefined)	-7	/	/	-2	/	/	/	/	/	/
S=C(NCCCc1cnc[nH]1)NCCCN(Cc1ccccc1)c1ccc(Br)cn1	30	/	/	22	/	/	/	/	/	/
O=C(Nc1ccncc1)Nc1cccc(Cl)c1	34	6	10	59*	4	23	86*	16*	52*	19
Cc1ccc(NC(=O)COc2cccc3ccc(C)nc23)c(Br)c1	89*	20	-5	87*	-87	-6	3	5	28	22*
O=c1ccc2nc3ccccc3sc-2c1	3	/	/	1	/	/	/	/	/	/
O=C(Nc1ccc(Cl)c(C(F)(F)F)c1)NC1CC2CCCC(C1)N2C1CC1 (centres undefined)	25	10	-1	68*	-12	-3	70*	25*	41	25*
CCOC(=O)CN1C(=O)NC(C)(c2ccc(OC(F)F)cc2)C1=O (centres undefined)	-14	12	5	15	-12	14	/	/	/	/
COc1cc(CNCCc2ccccc2)ccc1OCc1ccc(Cl)nc1	7	25	17	54*	-23	-17	71*	10	43	12
O=C1C=C(N(CCO)Cc2ccccc2)c2ccccc2C1=O	/	/	-8	/	/	/	/	/	/	/
CCCC(=O)NNc1c2ccccc2nc2ccccc12	8	5	-7	2	-8	-15	/	/	/	/

From PubChem
